Test results from ChEMBL document CHEMBL1149790, “Synthesis of some novel thiourea derivatives obtained from 5-[(4-aminophenoxy)methyl]-4-alkyl/aryl-2,4-dihydro-3H-1,2,4-triazole-3-thiones and evaluation as antiviral/anti-HIV and anti-tuberculosis agents” (Eur J Med Chem, 2008).
Values after ≈ are worked out from the molar mass of the structure shown.

Legend:
[1] = test system: Human immunodeficiency virus 1; assay: Antiviral activity against HIV1 3B in human MT4 cells assessed as protection against virus-induced cytopathogenicity by MTT assay; format: functional, organism-based; parameters: Activity: concentration or dose not given beside the values; conditions: for IC50: Human immunodeficiency virus 1, 3B, MT4
In short: (§1)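 MT-4 cells at 6 × 10⁵ cells/ml infected with HIV-1 IIIB or HIV-2 ROD at 100–300 CCID50; compounds in serial five-fold dilutions, triplicate mock- and virus-infected wells. MTT viability read at 540 and 690 nm after 5 days, median OD of three wells; EC50 = 50% protection from viral cytopathic effect.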

[2] = test system: Human immunodeficiency virus 2; assay: Antiviral activity against HIV2 ROD in human MT4 cells assessed as protection against virus-induced cytopathogenicity by MTT assay; format: functional, organism-based; parameters: Activity: concentration or dose not given beside the values; conditions: for IC50: Human immunodeficiency virus 2, ROD, MT4; in short: as §1
[3] = Cytotoxicity against human MT4 cells by MTT assay; format: cell-based
In short: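 Mock-infected MT-4 cells (6 × 10⁵ cells/ml) with serial five-fold compound dilutions in triplicate; MTT reduction read at 540 and 690 nm after 5 days, median OD of three wells; CC50 = concentration reducing OD540 of mock-infected control by 50%.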

[4] = Cytotoxicity against human HeLa cells; format: cell-based
In short: (§2)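 Uninfected cell cultures exposed to test compounds alongside antiviral assays; minimum cytotoxic concentration (MCC) = concentration causing a microscopically detectable alteration of cell morphology.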

[5] = test system: Vesicular stomatitis virus; assay: Antiviral activity against vesicular stomatitis virus in human HeLa cells assessed as inhibition of virus-induced cytopathogenicity; format: functional
In short: (§3)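 Confluent cell monolayers (E6SM, HEL, HeLa or Vero, per line) inoculated with 100 CCID50 virus; 1 h adsorption, residual virus removed, then incubated with compound at 400, 200, 100 … µg/ml. Cytopathicity scored once complete in untreated virus controls; MIC = concentration inhibiting virus-induced cytopathicity.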

Coxsackievirus B4 [6] = assay: Antiviral activity against Coxsackie virus B4 in human HeLa cells assessed as inhibition of virus-induced cytopathogenicity; format: functional; conditions: Enterovirus B; in short: as §3
[7] = test system: Respiratory syncytial virus; assay: Antiviral activity against respiratory syncytial virus in human HeLa cells assessed as inhibition of virus-induced cytopathogenicity; format: functional; in short: as §3
[8] = Cytotoxicity against human E6SM cells; format: cell-based; conditions: E6SM cells; in short: as §2
[9] = Cytotoxicity against human HEL cells assessed as alteration of cell morphology; format: cell-based; in short: as §2
Human alphaherpesvirus 1 [10] = assay: Antiviral activity against HSV1 KOS in human E6SM cells assessed as reduction of virus-induced cytopathogenicity; format: functional; conditions: Human alphaherpesvirus 1, KOS; in short: as §3
Human alphaherpesvirus 1 [11] = assay: Antiviral activity against HSV1 KOS in human HEL cells assessed as reduction of virus-induced cytopathogenicity; format: functional; conditions: Human alphaherpesvirus 1, KOS; in short: as §3
Human alphaherpesvirus 2 [12] = assay: Antiviral activity against HSV2 G in human E6SM cells assessed as reduction of virus-induced cytopathogenicity; format: functional; conditions: Human alphaherpesvirus 2, G; in short: as §3
Human alphaherpesvirus 2 [13] = assay: Antiviral activity against HSV2 G in human HEL cells assessed as reduction of virus-induced cytopathogenicity; format: functional; conditions: Human alphaherpesvirus 2, G; in short: as §3
[14] = test system: Vesicular stomatitis virus; assay: Antiviral activity against in Vesicular stomatitis virus in human E6SM cells assessed as reduction of virus-induced cytopathogenicity; format: functional; in short: as §3
[15] = test system: Vesicular stomatitis virus; assay: Antiviral activity against in Vesicular stomatitis virus in human HEL cells assessed as reduction of virus-induced cytopathogenicity; format: functional; in short: as §3
Human alphaherpesvirus 1 [16] = assay: Antiviral activity against thymidine kinase deficient and acyclovir resistant HSV1 KOS in human E6SM cells assessed as reduction of virus-induced cytopathogenicity; format: functional; conditions: Human alphaherpesvirus 1, KOS; in short: as §3
Human alphaherpesvirus 1 [17] = assay: Antiviral activity against thymidine kinase deficient and acyclovir resistant HSV1 KOS in human HEL cells assessed as reduction of virus-induced cytopathogenicity; format: functional; conditions: Human alphaherpesvirus 1, KOS; in short: as §3
Vero = assay: Cytotoxicity against african green monkey Vero cells; format: cell-based; conditions: chlorocebus sabaeus; in short: as §2
Coxsackievirus B4 [18] = assay: Antiviral activity against Coxsackie virus B4 in african green monkey Vero cells assessed as reduction of virus-induced cytopathogenicity; format: functional; conditions: Enterovirus B; in short: as §3
Punta Toro virus = assay: Antiviral activity against Punta Toro virus in african green monkey Vero cells assessed as reduction of virus-induced cytopathogenicity; format: functional; in short: as §3
Human respirovirus 3 = assay: Antiviral activity against Parainfluenza 3 virus in african green monkey Vero cells assessed as reduction of virus-induced cytopathogenicity; format: functional; in short: as §3
[19] = test system: Mammalian orthoreovirus 1; assay: Antiviral activity against Reo virus 1 in african green monkey Vero cells assessed as reduction of virus-induced cytopathogenicity; format: functional; in short: as §3
Sindbis virus = assay: Antiviral activity against Sindbis virus in african green monkey Vero cells assessed as reduction of virus-induced cytopathogenicity; format: functional; in short: as §3

Row | Compound | Activity [1] [%] | IC50 [1] [µg/mL] | Activity [2] [%] | IC50 [2] [µg/mL] | CC50 [3] [µg/mL] | MCC [4] [µg/mL] | MIC [5] [µg/mL] | MIC (Coxsackievirus B4 [6]) [µg/mL] | MIC [7] [µg/mL] | MCC [8] [µg/mL] | MCC [9] [µg/mL] | MIC (Human alphaherpesvirus 1 [10]) [µg/mL] | MIC (Human alphaherpesvirus 1 [11]) [µg/mL] | MIC (Human alphaherpesvirus 2 [12]) [µg/mL] | MIC (Human alphaherpesvirus 2 [13]) [µg/mL] | MIC [14] [µg/mL] | MIC [15] [µg/mL] | MIC (Human alphaherpesvirus 1 [16]) [µg/mL] | MIC (Human alphaherpesvirus 1 [17]) [µg/mL] | Activity (Vero) | also measured
1 | C=CCNC(=S)Nc1ccc(-c2n[nH]c(=S)n2CCc2ccccc2)cc1 | 9 | > 13 | 0 | > 13 | 13 (≈ 32.9 µM) | 400 | > 80 | > 80 | > 80 | 400 | 400 | > 80 | > 80 | > 80 | > 80 | > 80 | > 80 | > 80 | > 80 | >= 80 ug ml-1 | MIC (Coxsackievirus B4 [18]): > 80 µg/mL; MIC (Punta Toro virus): > 80 µg/mL; MIC (Human respirovirus 3): > 80 µg/mL; MIC [19]: > 80 µg/mL; MIC (Sindbis virus): > 80 µg/mL
2 | S=C(Nc1ccc(Cl)cc1)Nc1ccc(-c2n[nH]c(=S)n2-c2ccccc2)cc1 | 4.5 | > 10.3 | 31 | > 10.3 | 10.3 (≈ 23.5 µM) | 80 | > 16 | > 16 | > 16 | ≥ 16 | ≥ 16 | > 16 | > 16 | > 16 | > 16 | > 16 | > 16 | > 16 | > 16 | >= 16 ug ml-1 | MIC (Coxsackievirus B4 [18]): > 16 µg/mL; MIC (Punta Toro virus): > 16 µg/mL; MIC (Human respirovirus 3): > 16 µg/mL; MIC [19]: > 16 µg/mL; MIC (Sindbis virus): > 16 µg/mL
3 | CNC(=S)Nc1ccc(-c2n[nH]c(=S)n2C)cc1 | 1 | > 80.3 | 0 | > 80.3 | 80.3 (≈ 287 µM) | 400 | > 80 | > 80 | > 80 | 400 | 400 | 240 (≈ 859 µM) | 240 (≈ 859 µM) | 240 (≈ 859 µM) | 240 (≈ 859 µM) | > 80 | > 80 | > 80 | > 80 | 400 µg/mL | MIC (Coxsackievirus B4 [18]): > 80 µg/mL; MIC (Punta Toro virus): > 80 µg/mL; MIC (Human respirovirus 3): > 80 µg/mL; MIC [19]: > 80 µg/mL; MIC (Sindbis virus): > 80 µg/mL
4 | C=CCn1c(-c2ccc(NC(=S)Nc3ccccc3)cc2)n[nH]c1=S | 30.5 | > 19.4 | 0 | > 19.4 | 19.4 (≈ 52.8 µM) | 400 | > 80 | > 80 | > 80 | 80 | 80 | > 16 | > 16 | > 16 | > 16 | > 16 | > 16 | > 16 | > 16 | 80 µg/mL | MIC (Coxsackievirus B4 [18]): > 16 µg/mL; MIC (Punta Toro virus): > 16 µg/mL; MIC (Human respirovirus 3): > 16 µg/mL; MIC [19]: > 16 µg/mL; MIC (Sindbis virus): > 16 µg/mL
5 | CCCCCCNC(=S)Nc1ccc(-c2n[nH]c(=S)n2CC)cc1 | 21 | > 2.58 | 3 | > 2.58 | 2.58 (≈ 7.1 µM) | ≥ 400 | > 400 | > 400 | > 400 | 400 | 400 | > 80 | > 80 | > 80 | > 80 | > 80 | > 80 | > 80 | > 80 | 400 µg/mL | MIC (Coxsackievirus B4 [18]): > 80 µg/mL; MIC (Punta Toro virus): > 80 µg/mL; MIC (Human respirovirus 3): > 80 µg/mL; MIC [19]: > 80 µg/mL; MIC (Sindbis virus): > 80 µg/mL
6 | CNC(=S)Nc1ccc(-c2nnc(SCc3ccccc3)n2C)cc1 | 2.5 | > 75.4 | 6 | > 75.4 | 75.4 (≈ 204 µM) | 80 | > 16 | > 16 | > 16 | ≥ 16 | ≥ 16 | > 16 | > 16 | > 16 | > 16 | > 16 | > 16 | > 16 | > 16 | 80 µg/mL | MIC (Coxsackievirus B4 [18]): > 16 µg/mL; MIC (Punta Toro virus): > 16 µg/mL; MIC (Human respirovirus 3): > 16 µg/mL; MIC [19]: > 16 µg/mL; MIC (Sindbis virus): > 16 µg/mL
7 | C=CCNC(=S)Nc1ccc(-c2n[nH]c(=S)n2CC=C)cc1 | 6.5 | > 65.4 | 0 | > 65.4 | 65.4 (≈ 197 µM) | 400 | > 80 | > 80 | > 80 | ≥ 80 | ≥ 80 | > 80 | > 80 | > 80 | > 80 | > 80 | > 80 | 240 (≈ 724 µM) | 240 (≈ 724 µM) | >= 80 ug ml-1 | MIC (Coxsackievirus B4 [18]): > 80 µg/mL; MIC (Punta Toro virus): > 80 µg/mL; MIC (Human respirovirus 3): > 80 µg/mL; MIC [19]: > 80 µg/mL; MIC (Sindbis virus): > 80 µg/mL
